Results reported in ChEMBL document CHEMBL4823286, “Synthesis and evaluation of novel 2,4-diaminopyrimidines bearing a sulfoxide moiety as anaplastic lymphoma kinase (ALK) inhibition agents” (Bioorg Med Chem Lett, 2021).
Calls of active or inactive are those of the source. The calls are words filed in the database; no cut-off is given here.

What was measured:
NCI-H2228 [1] = assay: Induction of apoptosis in human NCI-H2228 cells assessed as necrotic cells at 5 nM measured after 24 hrs by Annexin V-FITC/PI staining based flow cytometry assay (reference value: 0.21%); type: functional
Procedure, shortened: (§1)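 After 24 h or 48 h exposure (5, 25, 50 nM; DMSO 0.01% control), NCI-H2228 cells were harvested, double-stained with Annexin V-FITC and PI and run on flow cytometry. Stage percentages quantified by software; three experiments, representative shown.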

NCI-H2228 [2] = assay: Induction of apoptosis in human NCI-H2228 cells assessed as necrotic cells at 50 nM measured after 48 hrs by Annexin V-FITC/PI staining based flow cytometry assay (reference value: 2.88%); type: functional; procedure, shortened: as §1
NCI-H2228 [3] = assay: Induction of apoptosis in human NCI-H2228 cells assessed as necrotic cells at 5 nM measured after 48 hrs by Annexin V-FITC/PI staining based flow cytometry assay (reference value: 2.88%); type: functional; procedure, shortened: as §1
NCI-H2228 [4] = assay: Induction of apoptosis in human NCI-H2228 cells assessed as viable cells at 25 nM measured after 24 hrs by Annexin V-FITC/PI staining based flow cytometry assay (reference value: 95.6%); type: functional; conditions: read-out: Activity; procedure, shortened: as §1
NCI-H2228 [5] = assay: Induction of apoptosis in human NCI-H2228 cells assessed as nuclear pyknosis at 5 to 50 nM measured after 48 hrs by Hoechst 33342 staining based flourescence microscopy method; type: functional, cell-based; conditions: dose 5-50 nM
Procedure, shortened: (§2)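 Nuclear morphology: NCI-H2228 cells treated 48 h at 5, 25 and 50 nM, stained with Hoechst 33342, imaged on an inverted fluorescence microscope. Performed three times, representative images shown.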

NCI-H2228 [6] = assay: Induction of apoptosis in human NCI-H2228 cells assessed as viable cells at 50 nM measured after 24 hrs by Annexin V-FITC/PI staining based flow cytometry assay (reference value: 95.6%); type: functional; conditions: read-out: Activity; procedure, shortened: as §1
NCI-H2228 [7] = assay: Induction of apoptosis in human NCI-H2228 cells assessed as necrotic cells at 50 nM measured after 24 hrs by Annexin V-FITC/PI staining based flow cytometry assay (reference value: 0.21%); type: functional; procedure, shortened: as §1
NCI-H2228 [8] = assay: Induction of apoptosis in human NCI-H2228 cells assessed as necrotic cells at 25 nM measured after 24 hrs by Annexin V-FITC/PI staining based flow cytometry assay (reference value: 0.21%); type: functional; procedure, shortened: as §1
NCI-H2228 [9] = assay: Antiproliferative activity against human NCI-H2228 cells assessed as inhibition of cell proliferation measured by CCK8 assay; type: functional, cell-based
Procedure, shortened: (§3)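 Cell proliferation inhibition; IC50 given as mean ± SD of three independent experiments.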

NCI-H2228 [10] = assay: Induction of apoptosis in human NCI-H2228 cells assessed as viable cells at 5 nM measured after 24 hrs by Annexin V-FITC.PI staining based flow cytometry assay (reference value: 95.6%); type: functional; conditions: read-out: Activity; procedure, shortened: as §1
NCI-H2228 [11] = assay: Induction of apoptosis in human NCI-H2228 cells assessed as viable cells at 5 nM measured after 48 hrs by Annexin V-FITC/PI staining based flow cytometry assay (reference value: 95.3%); type: functional; conditions: read-out: Activity; procedure, shortened: as §1
NCI-H2228 [12] = assay: Inhibition of cell migration in human NCI-H2228 cells assessed as reduction in wound closure at 25 nM measured after 12 to 24 hrs by wound healing assay based phase contrast microscopy method; type: functional; conditions: time 12-24 hrs
Procedure, shortened: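 Wound-closure migration: NCI-H2228 cells kept in 1640 medium containing compound for 12 h or 24 h, photographed by phase contrast microscopy (4× objective); untreated control for comparison. Three experiments.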

NCI-H2228 [13] = assay: Cell cycle arrest in human NCI-H2228 cells assessed as accumulation of cells in G1 phase at 20 nM measured after 24 hrs by PI staining based flow cytometry method (reference value: 67.77%); type: functional
Procedure, shortened: (§4)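 NCI-H2228 cells exposed to 20 nM for 0, 12, 24 or 48 h, stained with PI and analysed by flow cytometry for G0/G1, S and G2/M fractions. Phase percentages quantified by analysis software; three independent experiments, representative run shown.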

NCI-H2228 [14] = assay: Induction of apoptosis in human NCI-H2228 cells assessed as late apoptotic cells at 50 nM measured after 24 hrs by Annexin V-FITC/PI staining based flow cytometry assay (reference value: 2.02%); type: functional; procedure, shortened: as §1
NCI-H2228 [15] = assay: Cell cycle arrest in human NCI-H2228 cells assessed as downregulation of CDK4 protein expression at 20 nM measured after 12 to 48 hrs by western blot assay; type: functional, cell-based; conditions: time 12-48 hrs
Procedure, shortened: (§5)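 Western blot of cell-cycle regulatory proteins in NCI-H2228 cells held at 20 nM for 0, 12, 24 or 48 h. Performed three times, representative blot shown.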

NCI-H2228 [16] = assay: Cell cycle arrest in human NCI-H2228 cells assessed as accumulation of cells in S phase at 20 nM measured after 48 hrs by PI staining based flow cytometry method (reference value: 30%); type: functional; procedure, shortened: as §4
NCI-H2228 [17] = assay: Cell cycle arrest in human NCI-H2228 cells assessed as accumulation of cells in G2/M phase at 20 nM measured after 24 hrs by PI staining based flow cytometry method (reference value: 2.23%); type: functional; procedure, shortened: as §4
NCI-H2228 [18] = assay: Induction of apoptosis in human NCI-H2228 cells assessed as late apoptotic cells at 5 nM measured after 24 hrs by Annexin V-FITC/PI staining based flow cytometry assay (reference value: 2.02%); type: functional; procedure, shortened: as §1
NCI-H2228 [19] = assay: Induction of apoptosis in human NCI-H2228 cells assessed as early apoptotic cells at 5 nM measured after 48 hrs by Annexin V-FITC/PI staining based flow cytometry assay (reference value: 1.58%); type: functional; procedure, shortened: as §1
NCI-H2228 [20] = assay: Cell cycle arrest in human NCI-H2228 cells assessed as accumulation of cells in G1 phase at 20 nM measured after 48 hrs by PI staining based flow cytometry method (reference value: 67.77%); type: functional; procedure, shortened: as §4
NCI-H2228 [21] = assay: Induction of apoptosis in human NCI-H2228 cells assessed as late apoptotic cells at 25 nM measured after 24 hrs by Annexin V-FITC/PI staining based flow cytometry assay (reference value: 2.02%); type: functional; procedure, shortened: as §1
NCI-H2228 [22] = assay: Cell cycle arrest in human NCI-H2228 cells assessed as downregulation of Cyclin D1 protein expression at 20 nM measured after 12 to 48 hrs by western blot assay; type: functional, cell-based; conditions: time 12-48 hrs; procedure, shortened: as §5
NCI-H2228 [23] = assay: Induction of apoptosis in human NCI-H2228 cells assessed as viable cells at 50 nM measured after 48 hrs by Annexin V-FITC/PI staining based flow cytometry assay (reference value: 95.3%); type: functional; conditions: read-out: Activity; procedure, shortened: as §1
NCI-H2228 [24] = assay: Induction of apoptosis in human NCI-H2228 cells assessed as necrotic cells at 25 nM measured after 48 hrs by Annexin V-FITC/PI staining based flow cytometry assay (reference value: 2.88%); type: functional; procedure, shortened: as §1
NCI-H2228 [25] = assay: Induction of apoptosis in human NCI-H2228 cells assessed as early apoptotic cells at 25 nM measured after 24 hrs by Annexin V-FITC/PI staining based flow cytometry assay (reference value: 2.18%); type: functional; procedure, shortened: as §1
NCI-H2228 [26] = assay: Cell cycle arrest in human NCI-H2228 cells assessed as accumulation of cells in G2/M phase at 20 nM measured after 12 hrs by PI staining based flow cytometry method (reference value: 2.23%); type: functional; procedure, shortened: as §4
NCI-H2228 [27] = assay: Cell cycle arrest in human NCI-H2228 cells assessed as accumulation of cells in G1 phase at 20 nM measured after 12 hrs by PI staining based flow cytometry method (reference value: 67.77%); type: functional; procedure, shortened: as §4
NCI-H2228 [28] = assay: Induction of apoptosis in human NCI-H2228 cells assessed as early apoptotic cells at 25 nM measured after 48 hrs by Annexin V-FITC/PI staining based flow cytometry assay (reference value: 1.58%); type: functional; procedure, shortened: as §1
NCI-H2228 [29] = assay: Induction of apoptosis in human NCI-H2228 cells assessed as late apoptotic cells at 25 nM measured after 48 hrs by Annexin V-FITC/PI staining based flow cytometry assay (reference value: 0.23%); type: functional; procedure, shortened: as §1
NCI-H2228 [30] = assay: Cell cycle arrest in human NCI-H2228 cells assessed as accumulation of cells in S phase at 20 nM measured after 24 hrs by PI staining based flow cytometry method (reference value: 30%); type: functional; procedure, shortened: as §4
NCI-H2228 [31] = assay: Induction of apoptosis in human NCI-H2228 cells assessed as early apoptotic cells at 50 nM measured after 48 hrs by Annexin V-FITC/PI staining based flow cytometry assay (reference value: 1.58%); type: functional; procedure, shortened: as §1
NCI-H2228 [32] = assay: Induction of apoptosis in human NCI-H2228 cells assessed as induction of mitochondrial membrane potential collapse at 5 to 50 nM measured after 24 hrs by JC-1 probe based flourescence microscopy; type: functional, cell-based; conditions: dose 5-50 nM
Procedure, shortened: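 JC-1 read of mitochondrial membrane potential: NCI-H2228 cells given 5, 25 or 50 nM, or DMSO 0.01%, for 24 h, then probe-loaded 30 min and viewed by fluorescence microscopy for red aggregate versus green monomer signal. Three experiments.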

NCI-H2228 [33] = assay: Cell cycle arrest in human NCI-H2228 cells assessed as accumulation of cells in G2/M phase at 20 nM measured after 48 hrs by PI staining based flow cytometry method (reference value: 2.23%); type: functional; procedure, shortened: as §4
NCI-H2228 [34] = assay: Induction of apoptosis in human NCI-H2228 cells assessed as viable cells at 25 nM measured after 48 hrs by Annexin V-FITC/PI staining based flow cytometry assay (reference value: 95.3%); type: functional; conditions: read-out: Activity; procedure, shortened: as §1
BaF3 = assay: Antiproliferative activity against mouse BaF3 cells overexpressing ALK assessed as inhibition of cell proliferation measured by CCK8 assay; type: functional, cell-based; procedure, shortened: as §3
NCI-H2228 [35] = assay: Cell cycle arrest in human NCI-H2228 cells assessed as accumulation of cells in S phase at 20 nM measured after 12 hrs by PI staining based flow cytometry method (reference value: 30%); type: functional; procedure, shortened: as §4
NCI-H2228 [36] = assay: Induction of apoptosis in human NCI-H2228 cells assessed as late apoptotic cells at 50 nM measured after 48 hrs by Annexin V-FITC/PI staining based flow cytometry assay (reference value: 0.23%); type: functional; procedure, shortened: as §1
NCI-H2228 [37] = assay: Induction of apoptosis in human NCI-H2228 cells assessed as late apoptotic cells at 5 nM measured after 48 hrs by Annexin V-FITC/PI staining based flow cytometry assay (reference value: 0.23%); type: functional; procedure, shortened: as §1
NCI-H2228 [38] = assay: Induction of apoptosis in human NCI-H2228 cells assessed as early apoptotic cells at 5 nM measured after 24 hrs by Annexin V-FITC/PI staining based flow cytometry assay (reference value: 2.18%); type: functional; procedure, shortened: as §1
NCI-H2228 [39] = assay: Induction of apoptosis in human NCI-H2228 cells assessed as nuclear fragmentation at 5 to 50 nM measured after 48 hrs by Hoechst 33342 staining based flourescence microscopy method; type: functional, cell-based; conditions: dose 5-50 nM; procedure, shortened: as §2
NCI-H2228 [40] = assay: Induction of apoptosis in human NCI-H2228 cells assessed as early apoptotic cells at 50 nM measured after 24 hrs by Annexin V-FITC/PI staining based flow cytometry assay (reference value: 2.18%); type: functional; procedure, shortened: as §1

IC50 (NCI-H2228 [9]): 24.4 nM
IC50 (BaF3): 8.11 nM
Compound: CCC(=O)Nc1cc(Nc2ncc(Cl)c(Nc3ccc(F)cc3[S+]([O-])CC)n2)c(OC)cc1N1CCN(C)CC1 (stereo unspecified)
Activity (NCI-H2228 [1]): 0.17%
Activity (NCI-H2228 [2]): 4.55%
Activity (NCI-H2228 [3]): 0.69%
viability at 0.025 µM (NCI-H2228 [4]): 76.3%
Activity (NCI-H2228 [5]): Active
viability at 0.05 µM (NCI-H2228 [6]): 76.1%
Activity (NCI-H2228 [7]): 0.47%
Activity (NCI-H2228 [8]): 0.17%
viability at 0.005 µM (NCI-H2228 [10]): 83.2%
viability at 0.005 µM (NCI-H2228 [11]): 77%
Activity (NCI-H2228 [12]): Active
Activity (NCI-H2228 [13]): 82.13%
Activity (NCI-H2228 [14]): 5.14%
Activity (NCI-H2228 [15]): Active
Activity (NCI-H2228 [16]): 10.1%
Activity (NCI-H2228 [17]): 7.16%
Activity (NCI-H2228 [18]): 7.02%
Activity (NCI-H2228 [19]): 8.19%
Activity (NCI-H2228 [20]): 86.49%
Activity (NCI-H2228 [21]): 9.63%
Activity (NCI-H2228 [22]): Active
viability at 0.05 µM (NCI-H2228 [23]): 10.1%
Activity (NCI-H2228 [24]): 0.22%
Activity (NCI-H2228 [25]): 13.9%
Activity (NCI-H2228 [26]): 8.55%
Activity (NCI-H2228 [27]): 71.23%
Activity (NCI-H2228 [28]): 19.9%
Activity (NCI-H2228 [29]): 37.1%
Activity (NCI-H2228 [30]): 10.21%
Activity (NCI-H2228 [31]): 7.9%
Activity (NCI-H2228 [32]): Active
Activity (NCI-H2228 [33]): 3.41%
viability at 0.025 µM (NCI-H2228 [34]): 42.8%
Activity (NCI-H2228 [35]): 20.22%
Activity (NCI-H2228 [36]): 77.5%
Activity (NCI-H2228 [37]): 14.1%
Activity (NCI-H2228 [38]): 9.56%
Activity (NCI-H2228 [39]): Active
Activity (NCI-H2228 [40]): 18.3%
